Only some compounds are listed: those with a hit (about 1.3% of all), similar ones and a draw of the others.
CAL PDZ FP-1 = CAL PDZ peptide-binding inhibitors, primary screen, biochemical, fluorescence polarization, Cer-tagged CAL PDZ, HTS. purified CAL PDZ, TMR-peptide fluorescence polarization, 1 h. inhibition, % at 20 µM. 330,000 tested, 0.02% active. AID 504414, 2011;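 active means highest replicate inhibition of at least 40%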;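 further: plate controls were DMSO neutral control wells for no effect and unlabeled competitor peptide control wells for full effect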
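Read-out basis: mP drop reported as inhibition | Assay system: Tagged CAL PDZ protein CerCALP, purified | Benchmarks: Unlabelled peptide for full inhibition, DMSO wells as neutral | Schedule: 1 h incubation at room temperature before polarization reading | Buffer or medium: Sodium phosphate/NaCl buffer pH 7.4 with TCEP, IgG, Thesit | Doses: Single point, 20 µM | Measured by: Fluorescence polarization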
LANA DNA inh = inhibitors of KSHV C-LANA binding to DNA, primary screen, biochemical, fluorescence polarization, FAM-LBS DNA, MBP-C-LANA, single point; Kaposi's sarcoma herpesvirus LANA C-terminal domain (residues 932-1162) DNA binding; 340,000 tested, 0.078% active; inhibition, % at 9 µM;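 active means highest replicate inhibition at or above 60% at 9 µM, even if other replicates fall short; inactive means all replicates below 60% inhibition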;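 further: 0% = neutral control wells and 100% = 4 µM acridine orange control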
CAL PDZ FP-2 = untagged CAL PDZ binding inhibitors, primary screen, biochemical, fluorescence polarization, HTS; AID 602252, 2012; inhibition, % at 24.9 µM; purified CAL PDZ, TMR-peptide fluorescence polarization, 1 h; 300,000 tested, 0.92% active;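 active means mean inhibition of at least 30% with at least half of replicates also reaching 30%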;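 further: 0% = DMSO neutral control and 100% = excess unlabeled competitor peptide PRC23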
RTF Ca sens inh = cardiac RTF calcium sensitivity inhibitors, primary screen, biochemical, IANBD-TnC fluorescence, EC70 calcium | inhibition, % at 7.15 µM | IANBD-labeled cardiac RTF, Ca2+ fluorescence | Troponin I, cardiac muscle (Homo sapiens) + Troponin T, cardiac muscle (Homo sapiens) + … | 340,000 tested, 0.12% active;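 active means inhibition above the mean inhibition of all tested compounds plus 3 SD, cut at about 17% in these data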;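 further: assay run at fixed EC70 calcium of 1.6 mM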
cardiac RTF act = cardiac RTF calcium sensitivity activators, primary screen, biochemical, IANBD-TnC fluorescence, EC20 calcium; Troponin I, cardiac muscle (Homo sapiens) + Troponin T, cardiac muscle (Homo sapiens) + …; IANBD-labeled TnC RTF fluorescence at EC20 calcium; 0% EC20 calcium, 100% full calcium; activation, % at 7.2 µM; 340,000 tested, 0.24% active; AID 493008, 2010;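 active means activation above the mean over all tested compounds plus 3 SD, cut at about 30% in these data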;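 further: rise in fluorescence read as greater calcium sensitivity of cardiac thin filaments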
Keap1 Nrf2 FP = Keap1-Nrf2 protein-protein interaction inhibitors, primary screen, biochemical, fluorescence polarization, single point; Kelch-like ECH-associated protein 1 (Homo sapiens), Q14145; Keap1 Kelch-Nrf2 peptide fluorescence polarization, 1536-well; inhibition, % at 9.4 µM; 340,000 tested, 0.15% active; in the data active means inhibition above about 12%;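 further: human Keap1 Kelch domain with fluorescein labeled Nrf2 9mer peptide probe; 0% = neutral control wells and 100% = peptide positive control; higher means more block of Keap1 binding to Nrf2 peptide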
Target sequence (Q14145 whole entry, looked up, the tested form may be a part): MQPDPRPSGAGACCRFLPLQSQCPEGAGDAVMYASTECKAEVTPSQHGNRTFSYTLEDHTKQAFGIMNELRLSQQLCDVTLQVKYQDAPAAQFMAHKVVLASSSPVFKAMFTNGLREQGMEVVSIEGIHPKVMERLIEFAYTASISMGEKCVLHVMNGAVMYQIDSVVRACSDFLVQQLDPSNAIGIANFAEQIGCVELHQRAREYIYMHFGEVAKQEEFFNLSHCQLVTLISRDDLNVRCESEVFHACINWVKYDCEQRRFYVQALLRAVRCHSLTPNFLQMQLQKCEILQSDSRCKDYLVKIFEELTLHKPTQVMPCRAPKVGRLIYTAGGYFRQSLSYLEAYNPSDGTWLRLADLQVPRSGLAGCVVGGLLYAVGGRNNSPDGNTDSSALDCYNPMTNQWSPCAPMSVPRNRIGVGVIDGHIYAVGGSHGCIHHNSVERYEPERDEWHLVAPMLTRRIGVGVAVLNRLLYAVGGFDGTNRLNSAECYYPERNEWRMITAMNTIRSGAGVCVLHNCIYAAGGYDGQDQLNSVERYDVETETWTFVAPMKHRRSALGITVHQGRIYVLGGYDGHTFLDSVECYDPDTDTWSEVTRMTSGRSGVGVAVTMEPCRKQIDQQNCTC
RTF Ca inh conf = cardiac RTF calcium sensitivity inhibitors, confirmation, biochemical, fluorescence readout; shares compounds with RTF Ca sens inh; reconstituted cardiac thin filaments; inhibition, % at 7.15 µM; 360 tested, 8% active; AID 504635, 2011; in the data active means inhibition above about 18%
Numbers without * were called inactive; · = not tested or not shown; ! = not active in a repeat.

SMILES	CAL PDZ FP-1	LANA DNA inh	CAL PDZ FP-2	RTF Ca sens inh	cardiac RTF act	Keap1 Nrf2 FP	RTF Ca inh conf
O=C(CCCCCN1C(=O)c2ccccc2C1=O)Nc1ccccc1	-1	0	-6	18*	1	-3	-5
CCCS(=O)(=O)N1CCC(C(=O)NCCCN2CCCC2=O)CC1	0	-1	-2	19*	-14	-3	0
COCCCC/C(=N\OCCN)c1ccc(C(F)(F)F)cc1	0	-1	-2	20*!	3	-4	2
Cc1ccccc1NC(=O)C(Cl)=C(Cl)Cl	-2	0	0	6	-3	-3	·
O=S(=O)(O)c1cccc2c(N=Nc3ccc(O)c4ncccc34)cccc12	3	48	11	37*	-40	5	10
Cc1cccc(N2C(=O)c3cccc4cccc(c34)C2=O)c1	·	-2	-3	-6	-1	-4	·
COc1ccc(-c2noc(CN(C)Cc3ccccc3)n2)c(OC)c1OC	0	1	-2	-3	-2	-3	·
CCCc1c(O)nc(SC2CC(=O)N(c3ccc(OC)cc3)C2=O)[nH]c1=O (centres undefined)	0	-5	-8	17*	-1	-4	-2
c1coc(CNC2CCCCC2)c1	0	1	-2	-3	1	-3	·
O=C(C1CCCN(S(=O)(=O)c2cccc3nsnc23)C1)N1CCCCCC1 (centres undefined)	-1	0	-1	17*	2	4	2
c1coc(CNC2CCCCCCC2)c1	0	-1	3	18*	2	-2	-5
O=C(Nc1ccc(N2CCOCC2)cc1)Nc1ccc2nc(-c3ccco3)c(-c3ccco3)nc2c1	-3	1	-4	-6	-1	3	·
C=CCC[C@H](Cc1ccc(F)cc1)C(=O)OC[C@@H](NC(=O)[C@@H](CC=C)CC(=O)N[C@@H](CO)Cc1ccccc1)C(C)(C)C	-2	-1	2	2	9	-5	·
CC1(C)CCCN(C(=O)c2coc(=O)c(Br)c2)C1	0	64*	-4	22*	-17	-4	2
C=CCNC(=S)Nc1cccc2ccccc12	0	0	-4	20*	-2	3	1
CC1(C)O[C@@H]2C[C@H]3[C@@H]4CCC5=CC(=O)CC[C@]5(C)[C@@]4(F)[C@@H](O)C[C@]3(C)[C@]2(C(=O)CCl)O1	0	-2	0	12	-6	0	·
CCN(CC)c1ccc(C(=C2C=CC(=[N+](CC)CC)C=C2)c2ccc(N(CC)CC)cc2)cc1	12	-1	12	23*	-25	1	10
Cc1ccc(Nc2nc(N)nc(CN3CCN(C)CC3)n2)cc1	-2	0	1	18*	-2	3	-6
CCn1cc(/C=N\NC(=O)c2c[nH]c3ccccc23)c(C)n1	-1	0	-3	8	5	3	·
CC(=O)c1ccc(NC(=O)c2noc(C(C)C)c2[N+](=O)[O-])cc1	-3	-1	-3	188*	-6	-5	-3
CN(C)/C=N/c1cc(=O)[nH]c(=O)n1CC1CC1	-1	0	-2	-1	8	-4	·
Cn1nc(N)c2c(-c3ccccc3)c(C#N)c(N)nc21	0	2	-1	17*	0	-2	-4
O=C(Nc1ccc2nc(-c3ccco3)c(-c3ccco3)nc2c1)NC1CC1	-4	1	-2	24*	-24	0	19*
Cc1ccc(CSc2nnc(SCC(=O)N/N=C/C=C/c3ccccc3[N+](=O)[O-])s2)cc1	0	3	-4	21*	8	-4	-5
CN1CCN(C(=O)/C(=C/c2cccnc2)NC(=O)c2cccc(Br)c2)CC1	-1	0	-3	2	-1	1	·
SMILES	CAL PDZ FP-1	LANA DNA inh	CAL PDZ FP-2	RTF Ca sens inh	cardiac RTF act	Keap1 Nrf2 FP	RTF Ca inh conf
Nc1ncnc2c1ncn2[C@@H]1O[C@H](CNC(=O)[C@@H]2CCCN2S(=O)(=O)c2ccc(F)cc2)[C@@H](O)[C@H]1O	-3	-1	-3	-5	-1	-1	·
COc1ccccc1CNC(=O)c1cccc(S(=O)(=O)N2CCCC2)c1	-1	0	-1	2	-6	-1	·
COc1ccc([N+](=O)[O-])cc1NC(=O)CSc1nncn1-c1ccccc1	-4	1	-6	19*	-8	2	1
Cc1cc(NC(=O)CN2CCN(c3ncccn3)CC2)no1	0	0	-1	21*	1	-1	-2
COc1ccc(S(=O)(=O)N(CC(=O)N2CCOCC2)c2ccc(F)cc2)cc1OC	-3	0	-8	-6	-6	-1	·
COc1ccc(S(=O)(=O)N2CCOCC2)cc1NC(=O)CN1CCCc2ccccc21	1	-1	6	-8	-3	3	·
COc1cc2c(cc1O)CC[n+]1cc3c(OC)c(OC)ccc3cc1-2	0	-5	-1	-13	6	-6	·
CCOC(=O)c1c(C=O)c(C)n(Cc2ccccc2Cl)c1C	-2	-2	·	18*	1	-3	-3
O=C(CN1CCN(C(=O)c2cccc(S(=O)(=O)N3CCCC3)c2)CC1)Nc1cccc(F)c1	-1	0	-2	-13	-10	-1	·
c1ccc(-c2noc(C34CC5CC(CC(C5)C3)C4)n2)cc1	0	3	-4	-19	7	0	·
CCOC(=O)Cn1nc(C)cc1NC(=O)c1cccnc1	0	0	-2	21*	0	0	-1
Cc1ccc(S(=O)(=O)NCCC(=O)NNc2c(F)c(F)cc(F)c2F)cc1	0	-2	-2	7	0	0	·
CC1CN(c2nc3ccccc3nc2SCC(=O)Nc2cccc(C(F)(F)F)c2)CC(C)O1 (centres undefined)	1	-1	-2	-1	-1	4	·
C=CCC[C@@H](Cc1ccc(F)cc1)C(=O)OC[C@@H](NC(=O)[C@@H](CC=C)CC(=O)N[C@@H](CO)Cc1ccccc1)C(C)(C)C	0	0	0	18*	-3	0	0
CC1CCC(NC(=O)COC(=O)C2=NN(c3ccccc3)C(=O)CC2)CC1 (centres undefined)	-1	0	·	-7	0	-4	·
CSc1ccccc1NC(=O)COC(=O)Cn1cc(C(F)(F)F)ccc1=O	0	0	-2	1	-2	1	·
